Sampled rows, rich in hits. Any-hit rate of the full collection: about 2%.
eIF4H inh: inhibitors of RNA binding by human eIF4H; Q15056; eIF4H fluorescence polarization binding assay; inhibition, % at 35 µM; 290,000 tested, 0.94% active; call rule not given here;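 also: calls also rest on retests at 20 µM and on dose response follow-up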
MLLE-PAM2 inh: blocks PAM2 peptide binding to the PABP1 MLLE domain. P11940. GST-MLLE / FITC-PAM2 fluorescence polarization. inhibition, % at 20 µM. 360,000 tested, 0.36% active; in the data active = inhibition above about 35%, passing the limit was not always enough;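 also: plate controls were DMSO wells with GST-MLLE for no effect and wells lacking GST-MLLE protein for full effect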
Target sequence (P11940 whole entry, looked up, the tested form may be a part): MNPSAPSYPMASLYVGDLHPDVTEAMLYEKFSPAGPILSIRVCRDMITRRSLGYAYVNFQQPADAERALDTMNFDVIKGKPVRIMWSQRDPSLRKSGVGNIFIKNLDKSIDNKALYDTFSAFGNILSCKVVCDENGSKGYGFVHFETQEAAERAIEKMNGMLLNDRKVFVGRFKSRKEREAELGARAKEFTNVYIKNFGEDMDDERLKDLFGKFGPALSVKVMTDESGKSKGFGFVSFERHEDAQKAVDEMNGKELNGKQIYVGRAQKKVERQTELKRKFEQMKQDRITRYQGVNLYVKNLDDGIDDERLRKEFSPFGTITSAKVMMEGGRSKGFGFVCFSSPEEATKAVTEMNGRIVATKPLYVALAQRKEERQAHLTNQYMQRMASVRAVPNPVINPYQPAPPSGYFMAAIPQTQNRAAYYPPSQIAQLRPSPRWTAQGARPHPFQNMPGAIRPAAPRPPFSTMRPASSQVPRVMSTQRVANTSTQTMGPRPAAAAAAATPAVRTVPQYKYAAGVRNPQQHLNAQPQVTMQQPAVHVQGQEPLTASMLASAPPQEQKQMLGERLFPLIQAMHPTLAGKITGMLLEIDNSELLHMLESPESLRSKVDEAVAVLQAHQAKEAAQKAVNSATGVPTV
DNA FID counter-1: counter-screen for HCV NS3 helicase inhibitors: DNA intercalator displacement | DNA fluorescent intercalator displacement, fluorescence | 290,000 tested, 0.17% active | inhibition, % at 7.9 µM;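 also: 0% = vehicle and 100% = reference compound; higher means more ethidium bromide displaced from hairpin DNA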
core dimer inh: HCV core protein dimerization inhibition | TR-FRET GST/Flag-core106 dimerization, 1536-well | inhibition, % at 5 µM | 300,000 tested, 0.33% active;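 active = inhibition above the mean of all tested compounds plus 3 SD, set per screening campaign, cut at about 45% in these data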
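System: GST/Flag-tagged HCV core106 proteins. Incubation: compound-protein-antibody incubation 4 h at 22.5 °C. Technique: HTRF with 340 nm excitation, 617/671 nm emission. Medium: KF-containing HEPES buffer, pH 7.45, DTT, CHAPS, BSA. Read-out: inhibition (%) from 671 over 617 nm ratio. Also added: Eu(K)-anti-GST 90 ng/mL plus XL665-anti-Flag 1 µg/mL.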
HCV NS3 hel inh: HCV NS3 helicase inhibition | NS3 helicase DNA unwinding, Cy5 molecular beacon fluorescence | inhibition, % at 10.9 µM | 290,000 tested, 0.56% active;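 active = inhibition above the mean of all tested compounds plus 3 SD, set per campaign, cut at about 35% in these data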;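 also: 0% = DMSO wells and 100% = thioflavine S control wells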
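System: NS3 helicase fragment of HCV / Schedule: 1 h at 25 °C / Control set: DMSO alone as 0% and 110 µM thioflavine S as 100% / Reagent: Cy5/quencher beacon DNA duplex and ATP to start / Technique: Cy5 fluorescence / Replication: singlicate / Evaluation: % inhibition of end-to-start signal ratio versus controls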
PABP polyA inh: PABP-poly(A) binding inhibition. P11940. PABP-poly(A) RNA binding, fluorescence polarization. inhibition, % at 35 µM. 290,000 tested, 1% active; call rule not given here;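 also: calls also rest on retests at 20 µM and on dose response follow-up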
NS3 helicase cf: confirmation of Hepatitis C virus NS3 helicase inhibitors; shares compounds with HCV NS3 hel inh; NS3 helicase DNA unwinding, Cy5 molecular beacon fluorescence; 1,600 tested, 31% active; inhibition, % at 10.9 µM; AID 1943;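 active = inhibition above the mean of all tested compounds plus 3 SD, cutoff set per campaign, cut at about 36% in these data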
DNA FID counter-2: intercalator displacement, NS3 helicase counter-screen; 1,600 tested, 4% active; shares compounds with HCV NS3 hel inh; DNA fluorescent intercalator displacement, fluorescence; inhibition, % at 7.9 µM;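 also: 0% = vehicle and 100% = reference compound; higher means more displacement of ethidium bromide from the DNA hairpin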
The depositor's hits bear a star. Rule as the data show it, unless noted: active = inhibition above about 37%; inactive = the rest.

How did O=C1/C(=C\c2ccc(O)c(O)c2)SC(=S)N1Cc1ccccc1 do in these assays?
eIF4H inh: 3; MLLE-PAM2 inh: -125; DNA FID counter-1: 36; HCV NS3 hel inh: 69*; PABP polyA inh: -5; NS3 helicase cf: 59*; DNA FID counter-2: 52*

How did Cc1c(C(=O)N(C)C2CCCCC2)sc2ncnc(N3CCN(c4ccccc4)CC3)c12 do in these assays?
eIF4H inh: 0; MLLE-PAM2 inh: -11; DNA FID counter-1: -57; core dimer inh: 2; HCV NS3 hel inh: -16; PABP polyA inh: -9

What do the screens show for `CCc1nc2ccc(C(=O)NCCCN3CCCC3=O)cn2c1N(CC)CCOC`?
MLLE-PAM2 inh: 5

What do the screens show for `COc1ccc(/C=C2\SC(=S)N(CCC(=O)Nc3cccc(C(=O)O)c3)C2=O)cc1`?
eIF4H inh: -5; MLLE-PAM2 inh: 8; DNA FID counter-1: -5; core dimer inh: -1; HCV NS3 hel inh: 39*; PABP polyA inh: 24; NS3 helicase cf: 52*; DNA FID counter-2: 7

How did CC(C)c1ccc(NC(=O)Nc2nc(C(N)c3ccccc3Cl)cs2)cc1 (stereo unspecified) do in these assays?
MLLE-PAM2 inh: -1

How did CC[C@H](C)[C@H]1O[C@]2(CC[C@@H]1C)C[C@@H]1C[C@@H](CC=C(C)[C@@H](O[C@H]3C[C@H](OC)[C@@H](O[C@H]4C[C@H](OC)[C@@H](O)[C@H](C)O4)[C@H](C)O3)[C@@H](C)C=CC=C3CO[C@@H]4[C@H](O)C(C)=C[C@@H](C(=O)O1)[C@]34O)O2 do in these assays?
MLLE-PAM2 inh: 4; core dimer inh: 7

How did O=C(CN1C(=O)/C(=C/c2cccc(Br)c2)SC1=S)NC1=NCCS1 do in these assays?
eIF4H inh: 12; MLLE-PAM2 inh: -25; DNA FID counter-1: -4; core dimer inh: 50*; HCV NS3 hel inh: 14; PABP polyA inh: -4

How did O=C(/C=C/c1ccccc1)c1ccc(NC2=NCCCS2)cc1 do in these assays?
eIF4H inh: 5; MLLE-PAM2 inh: -4; DNA FID counter-1: 0; core dimer inh: -1; HCV NS3 hel inh: -28; PABP polyA inh: 0

What do the screens show for `COc1ccc(C2CCCN2CC(O)COc2ccccc2C(C)C)cc1` (stereo unspecified)?
eIF4H inh: -1; MLLE-PAM2 inh: -23; DNA FID counter-1: 19; core dimer inh: -1; HCV NS3 hel inh: -63; PABP polyA inh: -15

What do the screens show for `O=c1cc(CN2CCN(c3ccccc3)CC2)c2ccccc2o1`?
MLLE-PAM2 inh: -9

What do the screens show for `COc1ccc(-n2nc3ccc(N)cc3n2)cc1Cl`?
eIF4H inh: 55*; MLLE-PAM2 inh: -8; DNA FID counter-1: 0; core dimer inh: 15; HCV NS3 hel inh: 37*; PABP polyA inh: 15*; NS3 helicase cf: -5; DNA FID counter-2: 23

Results for O=c1cc(-c2ccco2)nc(SCc2cccc(Cl)c2)[nH]1 ?
eIF4H inh: 4; MLLE-PAM2 inh: 10; DNA FID counter-1: -20; core dimer inh: 4; HCV NS3 hel inh: 45*; PABP polyA inh: 3; NS3 helicase cf: 9; DNA FID counter-2: -9

How did O=C(O)CC(C(=O)O)N1C(=O)/C(=C/c2ccc(-c3nc4ccccc4s3)o2)SC1=S (stereo unspecified) do in these assays?
eIF4H inh: 127*; MLLE-PAM2 inh: 11; DNA FID counter-1: 2; core dimer inh: 8; HCV NS3 hel inh: 67*; PABP polyA inh: 118; NS3 helicase cf: 67*; DNA FID counter-2: -2

How did Cc1ccc(C(=O)N/C(=C/c2ccco2)C(=O)NCc2ccco2)cc1 do in these assays?
eIF4H inh: 24; MLLE-PAM2 inh: -6; DNA FID counter-1: -19; core dimer inh: -7; HCV NS3 hel inh: 37*; PABP polyA inh: 18; NS3 helicase cf: 1; DNA FID counter-2: 9

How did CCOC(=O)c1ccc(NC(=O)c2cc(C)nn2-c2ccccc2)cc1 do in these assays?
eIF4H inh: -8; MLLE-PAM2 inh: 8; DNA FID counter-1: -25; core dimer inh: 4; HCV NS3 hel inh: 46*; PABP polyA inh: -2; NS3 helicase cf: -12; DNA FID counter-2: -32

Source: PubChem BioAssay (several laboratories)
